Assay results from different studies.
Protocols differ between the studies behind these lines.
blaNDM-1: Metallo-beta-lactamase type 2 (blaNDM-1, Klebsiella pneumoniae, UniProt C7C422)
HLA class I histocompatibility antigen, B alpha chain: HLA class I histocompatibility antigen, B alpha chain (Homo sapiens, UniProt P01889)
HTR2B: 5-hydroxytryptamine receptor 2B (HTR2B, Homo sapiens, UniProt P41595)

| SMILES | target | assay | conditions | IC50 [µM] |
| --- | --- | --- | --- | --- |
| CCN(CC)C(=O)N[C@@H]1C[C@@H]2c3cccc4[nH]cc(c34)C[C@H]2N(C)C1 | blaNDM-1 | enzyme activity, inhibitor |  | > 30 |
| Fc1ccc(CC(c2ccccc2)N2CCCC2)cc1 (stereo not drawn) | Sigma intracellular receptor 2 (Tmem97, Rattus norvegicus, UniProt Q5U3Y7) | ligand displacement, radioligand |  | > 10 |
| OCCN(CCO)c1nc(N2CCCCC2)c2nc(N(CCO)CCO)nc(N3CCCCC3)c2n1 | blaNDM-1 | enzyme activity, inhibitor |  | > 10 |
| c1ccc(CNCc2ccccn2)nc1 | blaNDM-1 | enzyme activity, inhibitor, fluorescence |  | 2.6 |
| C[C@H](NC(=O)[C@@H](CCC(=O)O)NC(=O)CN1CCN(CC(=O)O)CCN(CC(=O)O)CCN(CC(=O)O)CC1)C(=O)N[C@@H](Cc1ccc(O)cc1)C(=O)NCC(=O)N[C@@H](Cc1c[nH]c2ccccc12)C(=O)N[C@H](C(=O)N[C@@H](CC(=O)O)C(=O)N[C@@H](Cc1cccc2ccccc12)C(N)=O)c1ccccc1 | Gastrin/cholecystokinin type B receptor (CCKBR, Homo sapiens, UniProt P32239) | ligand displacement, radioligand |  | 0.184 |
| C[C@H](N)Cn1ncc2ccc3c(c21)CCCO3 | D(3) dopamine receptor (Drd3, Rattus norvegicus, UniProt P19020) | ligand displacement, radioligand |  | 7.2 |
| CC(C)[C@H](NC(=O)[C@@H](NC(=O)[C@H](CCCNC(=N)N)NC(=O)[C@H](C)NC(=O)[C@H](C)NC(=O)[C@H](CCC(=O)O)NC(=O)[C@H](CO)NC(=O)[C@H](C)NC(=O)[C@@H](N)Cc1ccccc1)C(C)C)C(=O)O | HLA class I histocompatibility antigen, B alpha chain | ligand displacement, radioligand |  | 8.55 |
| C[C@H](N)[C@H](O)c1cccc(O)c1 | HTR2B | calcium signal, antagonist, fluorescence |  | 7.38 |
| O=C(O)c1cccc(C(=O)O)n1 | blaNDM-1 | enzyme activity, inhibitor, fluorescence |  | 4.26 |
| CC[C@H](C)[C@H](NC(=O)[C@@H](NC(=O)[C@@H](NC(=O)[C@H](CC(N)=O)NC(=O)[C@@H](NC(=O)[C@H](CO)NC(=O)[C@H](CC(N)=O)NC(=O)[C@H](CC(C)C)NC(=O)[C@@H](N)Cc1ccc(O)cc1)[C@@H](C)O)C(C)C)[C@@H](C)O)C(=O)O | HLA class I histocompatibility antigen, B alpha chain | ligand displacement, radioligand |  | 7.93 |
| CSCC[C@H](NC(=O)[C@H](CCC(N)=O)NC(=O)[C@H](C)NC(=O)[C@H](CO)NC(=O)[C@@H](N)CO)C(=O)N[C@@H](CC(N)=O)C(=O)N[C@@H](CC(C)C)C(=O)N[C@@H](CC(N)=O)C(=O)N[C@H](C(=O)N[C@@H](Cc1ccccc1)C(=O)N[C@@H](CC(C)C)C(=O)N[C@@H](CC(N)=O)C(=O)O)[C@@H](C)O | 1-deoxy-D-xylulose-5-phosphate synthase (dxs, Deinococcus radiodurans, UniProt Q9RUB5) | enzyme activity, inhibitor, absorbance | pH 7.6 | > 1000 |
| CC(=O)c1cc(O)c2ccccc2c1O | mRNA cap guanine-N(7) methyltransferase (RNMT, Homo sapiens, UniProt O43148) | enzyme activity, inhibitor |  | 63.3 |
| CCCCCCCCCCCCCCC(Br)C(=O)O (stereo not drawn) | Palmitoyltransferase ZDHHC20 (ZDHHC20, Homo sapiens, UniProt Q5W0Z9) | enzyme activity, inhibitor |  | 5.33 |
| CCCCCNC(=N)N/N=C/c1c[nH]c2ccc(OC)cc12 | HTR2B | ligand displacement, radioligand |  | 0.008 |
| O=C(O)C1CSC(C(=O)O)N1 (stereo not drawn) | blaNDM-1 | enzyme activity, inhibitor, fluorescence |  | 55 |
| COc1ncccc1-c1cnn2ccc(N3CCN(C(=O)OC(C)C)CC3)nc12 | BMP-2-inducible protein kinase (BMP2K, Homo sapiens, UniProt Q9NSY1) | enzyme activity, inhibitor |  | 0.014 |
| CC(C)[C@H](NC(=O)[C@@H](NC(=O)[C@@H](NC(=O)[C@@H](NC(=O)[C@@H](NC(=O)[C@H](Cc1ccccc1)NC(=O)[C@H](CCC(=O)O)NC(=O)[C@@H](N)CC(=O)O)C(C)C)C(C)C)C(C)C)[C@@H](C)O)C(=O)O | HLA class I histocompatibility antigen, B alpha chain | ligand displacement, radioligand |  | 52.8 |
| CC(C)C[C@H](NC(=O)[C@H](Cc1ccccc1)NC(=O)c1cnccn1)B(O)O | Complement C1r subcomponent (Homo sapiens, UniProt P00736) | enzyme activity, inhibitor |  | > 33 |
| CC[C@H](C)[C@H](NC(=O)[C@H](CC(C)C)NC(=O)CN)C(=O)N[C@H](C(=O)N[C@@H](CC(C)C)C(=O)N[C@@H](CO)C(=O)N[C@@H](Cc1ccc(O)cc1)C(=O)N[C@@H](Cc1c[nH]cn1)C(=O)N[C@@H](CC(C)C)C(=O)O)[C@@H](C)O | HLA class I histocompatibility antigen, B alpha chain | ligand displacement, radioligand |  | 14.3 |
| CN(Cc1ccccc1)C(=O)Oc1nsnc1N1CCCCC1 | Monoglyceride lipase (MGLL, Homo sapiens, UniProt Q99685) | enzyme activity, inhibitor |  | 5.6 |
| Ic1ccccc1CN[C@@H]1C2CCN(CC2)[C@@H]1C(c1ccccc1)c1ccccc1 (racemic) | Substance-P receptor (TACR1, Homo sapiens, UniProt P25103) | ligand displacement, radioligand |  | 0.00262 |
